pIC50: −log10 of the molar value. Activity calls are given as the source filed them. No cut-off for these calls is given here.
How the values were obtained:
PC-3 [1] = experiment: Antiproliferative activity against human PC3 cells after 48 hrs by CellTiter 96 aqueous one solution assay; type: functional, cell-based; details: PC-3, 48 h
How it was run: (§1)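 Cells in 10% FBS medium with penicillin/streptomycin at 37°C, 5% CO2, seeded at 3000-10000 per well and precultured 1 day. DMSO stocks (10 mM) were diluted to a 10 µM top working solution, then serially diluted 3-fold in medium. Exposure was 48 h. Read-out was MTS tetrazolium-to-formazan absorbance at 492 nm. IC50 came from a three-parameter logistic fit, mean of three independent experiments.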

A-375 [2] = experiment: Antiproliferative activity against human A375 cells after 48 hrs by CellTiter 96 aqueous one solution assay; type: functional, cell-based; details: A-375, 48 h; how it was run: as §1
HeLa = experiment: Antiproliferative activity against human HeLa cells after 48 hrs by CellTiter 96 aqueous one solution assay; type: functional, cell-based; how it was run: as §1
Mus musculus [3] = experiment: Toxicity in ICR mouse implanted with EAC cells assessed as decrease in spleen index at 0.06 to 0.6 mg/kg, ip qd dosed for 10 consecutive days; type: organism-based; details: in vivo
How it was run: (§2)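 Adult male ICR mice, 6 weeks, 20-25 g, n=7 per group. Given 5×10^6 EAC cells s.c. in the right thigh; cells came from intraperitoneal passage in donor mice. From day 1, dosed i.p. daily for 10 d (0.1 mL/10 g) in saline with 4% DMA and 2% Solutol HS15; vehicle controls included. Spleen and thymus weighed at sacrifice; organ index is organ weight/body weight.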

Mus musculus [4] = experiment: Toxicity in ICR mouse implanted with EAC cells assessed as decrease in thymus index at 0.06 to 0.6 mg/kg, ip qd dosed for 10 consecutive days; type: organism-based; details: in vivo; how it was run: as §2
Ehrlich = experiment: Antitumor activity against mouse EAC cells implanted in ICR mouse assessed as tumor growth inhibition at 30 mg/kg, ip qd dosed for 10 consecutive days relative to control; details: read-out: TGI
Homo sapiens [5] = species: Homo sapiens; experiment: Induction of microtubule disruption in human A375 cells assessed as appearance of rounded cell at 70 nM after 24 hrs by FITC/DAPI staining-based fluorescence assay
How it was run: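 A375 cells at 8×10^3 per well were treated for 24 h at 37°C, then washed, fixed, blocked and permeabilized. They were stained with anti-α-tubulin overnight and a FITC secondary for 3 h, and nuclei were counterstained with DAPI. Automated imaging was at 200×, and rounded cells were scored from morphology.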

Homo sapiens [6] = species: Homo sapiens; experiment: Induction of microtubule disruption in human A375 cells assessed as cell detachment at 70 nM after 24 hrs by FITC/DAPI staining-based fluorescence assay
How it was run: (§3)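 A375 cells grown in 96-well plates, 8×10^3 cells/well, exposed to DMSO vehicle or compound for 24 h at 37°C. Cells were washed, then fixed, blocked and permeabilized. They were stained overnight with monoclonal α-tubulin primary antibody, then 3 h with FITC-labelled secondary; nuclei counterstained with DAPI. Imaged on an automated imaging system at 200×. Paclitaxel served as positive control.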

Homo sapiens [7] = species: Homo sapiens; experiment: Induction of microtubule disruption in human A375 cells assessed as cell shrunk with improper microtubule bundling at 70 nM after 24 hrs by FITC/DAPI staining-based fluorescence assay; how it was run: as §3
A-375 [8] = experiment: Induction of apoptosis in human A375 cells assessed as decrease in survivin expression at 10 to 1000 nM after 48 hrs by Western blot analysis; type: functional, cell-based
How it was run: (§4)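 A375 cells at 1×10^5 per well were treated for 48 h and lysed in RIPA buffer. Equal protein was run on 12% SDS-PAGE and transferred to PVDF, which was blocked in 5% milk/PBS for 1 h at room temperature. Primary antibodies (survivin, caspase-3, Bcl-2, PARP, p-ERK, total ERK, GAPDH) were used at 1:1000. GAPDH served as loading control.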

A-375 [9] = experiment: Induction of apoptosis in human A375 cells assessed as increase in procaspase-3 cleavage at 10 to 1000 nM after 48 hrs by Western blot analysis; type: functional, cell-based; how it was run: as §4
A-375 [10] = experiment: Induction of apoptosis in human A375 cells assessed as decrease in Bcl-2 expression at 10 to 1000 nM after 48 hrs by Western blot analysis; type: functional, cell-based; how it was run: as §4
A-375 [11] = experiment: Induction of apoptosis in human A375 cells assessed as viable cells at 10 nM after 24 hrs by Annexin V/propidium iodide staining-based FACS analysis (reference value: 92.2%); type: functional; details: A-375, 24 h, read-out: Activity
A-375 [12] = experiment: Induction of apoptosis in human A375 cells assessed as viable cells at 100 nM after 24 hrs by Annexin V/propidium iodide staining-based FACS analysis (reference value: 92.2%); type: functional; details: A-375, 24 h, read-out: Activity
A-375 [13] = experiment: Induction of apoptosis in human A375 cells assessed as viable cells at 1000 nM after 24 hrs by Annexin V/propidium iodide staining-based FACS analysis (reference value: 92.2%); type: functional; details: A-375, 24 h, read-out: Activity
PC-3 [14] = experiment: Induction of apoptosis in human PC3 cells assessed as viable cells at 1 nM after 24 hrs by Annexin V/propidium iodide staining-based FACS analysis (reference value: 97.0%); type: functional; details: PC-3, 24 h, read-out: Activity
PC-3 [15] = experiment: Induction of apoptosis in human PC3 cells assessed as viable cells at 10 nM after 24 hrs by Annexin V/propidium iodide staining-based FACS analysis (reference value: 97.0%); type: functional; details: PC-3, 24 h, read-out: Activity
PC-3 [16] = experiment: Induction of apoptosis in human PC3 cells assessed as viable cells at 100 nM after 24 hrs by Annexin V/propidium iodide staining-based FACS analysis (reference value: 97.0%); type: functional; details: PC-3, 24 h, read-out: Activity
A-375 [17] = experiment: Induction of apoptosis in human A375 cells after 24 hrs by Annexin V/propidium iodide staining-based FACS analysis; type: functional, cell-based

Row | SMILES | pIC50 (PC-3 [1]) | pIC50 (A-375 [2]) | pIC50 (HeLa) | other results
1 | CC[n+]1c2c(n(C(C)C)c1/C=C/c1c[nH]c3ccccc13)C(=O)c1ccccc1C2=O | 7.15 | 6.26 | 5.21 | 
2 | CC[n+]1c2c(n(C3CC3)c1/C=C/c1ccccc1)C(=O)c1ccccc1C2=O | 7.42 | 5.88 | 5.18 | 
3 | CC[n+]1c2c(n(C3CC3)c1/C=C/c1ccc(OC)c(OC)c1)C(=O)c1ccccc1C2=O | 7.18 | 5.10 | 4.87 | 
4 | CC[n+]1c2c(n(C3CC3)c1/C=C/c1cccc([N+](=O)[O-])c1)C(=O)c1ccccc1C2=O | 7.55 | 5.27 | 4.95 | 
5 | COCC[n+]1c2c(n(Cc3ccccc3)c1/C=C/c1cccc(O)c1)C(=O)c1ccccc1C2=O | 7.00 | 6.10 | 5.31 | 
6 | CC[n+]1c2c(n(C(C)C)c1/C=C/c1cccc(O)c1)C(=O)c1ccccc1C2=O | 6.85 | 5.53 | 4.89 | 
7 | CC[n+]1c2c(n(C(C)C)c1/C=C/c1ccc([N+](=O)[O-])cc1)C(=O)c1ccccc1C2=O | 7.41 | 5.84 | 5.00 | 
8 | CC[n+]1c2c(n(C(C)C)c1/C=C/c1ccc(O)c(OC)c1)C(=O)c1ccccc1C2=O | 7.05 | 5.18 | < 4.52 | 
9 | COCC[n+]1c2c(n(Cc3cccc(OC)c3)c1/C=C/c1cc(OC)c(OC)c(OC)c1)C(=O)c1ccccc1C2=O | 6.54 | 6.00 | 5.12 | 
10 | COCC[n+]1c2c(n(Cc3ccccc3)c1/C=C/c1c[nH]c3ccccc13)C(=O)c1ccccc1C2=O.[Br-] |  |  |  | Activity (Mus musculus [3]): Non-Toxic; Activity (Mus musculus [4]): Non-Toxic
11 | O=P1(N(CCCl)CCCl)NCCCO1 (stereo not drawn) [CYCLOPHOSPHAMIDE ANHYDROUS] |  |  |  | inhibition in vivo at 30 mg/kg (Ehrlich): 48.9%
12 | CC[n+]1c2c(n(C(C)C)c1/C=C/c1ccc(O)cc1)C(=O)c1ccccc1C2=O | 7.14 | 5.25 | < 4.52 | 
13 | CC[n+]1c2c(n(C3CC3)c1/C=C/c1ccc(O)c(OC)c1)C(=O)c1ccccc1C2=O | 7.42 | 4.86 | 4.73 | 
14 | CC(=O)O[C@H]1C(=O)[C@@]2(C)[C@H]([C@H](OC(=O)c3ccccc3)[C@]3(O)C[C@H](OC(=O)[C@H](O)[C@@H](NC(=O)c4ccccc4)c4ccccc4)C(C)=C1C3(C)C)[C@]1(OC(C)=O)CO[C@@H]1C[C@@H]2O |  |  |  | Activity (Homo sapiens [5]): Active; Activity (Homo sapiens [6]): Active; Activity (Homo sapiens [7]): Active
15 | CC[n+]1c2c(n(C(C)C)c1/C=C/c1ccc(C)cc1)C(=O)c1ccccc1C2=O | 7.66 | 5.97 | 5.95 | Activity (A-375 [8]): Active; Activity (A-375 [9]): Active; Activity (A-375 [10]): Active; viability at 0.01 µM (A-375 [11]): 88.3%; viability at 0.1 µM (A-375 [12]): 82.2%; viability at 1 µM (A-375 [13]): 65.7%; viability at 0.001 µM (PC-3 [14]): 98%; viability at 0.01 µM (PC-3 [15]): 96.5%; viability at 0.1 µM (PC-3 [16]): 75.6%; Activity (A-375 [17]): Dose-dependent effect
16 | CC[n+]1c2c(n(C3CC3)c1/C=C/c1c[nH]c3ccccc13)C(=O)c1ccccc1C2=O | 7.28 | 6.05 | 5.69 | 
17 | COCC[n+]1c2c(n(Cc3cccc(OC)c3)c1/C=C/c1c[nH]c3ccccc13)C(=O)c1ccccc1C2=O | 6.67 | 6.45 | 5.86 | 
18 | CC[n+]1c2c(n(C3CC3)c1/C=C/c1cc(OC)c(OC)c(OC)c1)C(=O)c1ccccc1C2=O | 6.84 | 4.59 | < 4.52 | 
19 | COCC[n+]1c2c(n(Cc3ccccc3)c1/C=C/c1ccc(O)c(OC)c1)C(=O)c1ccccc1C2=O | 7.66 | 6.27 | 5.95 | 
20 | COCC[n+]1c2c(n(Cc3cccc(OC)c3)c1/C=C/c1cccc(O)c1)C(=O)c1ccccc1C2=O | 6.65 | 5.95 | 5.13 | 
21 | COCC[n+]1c2c(n(Cc3ccccc3)c1/C=C/C=C/c1ccccc1)C(=O)c1ccccc1C2=O | 6.67 | 6.26 | 5.89 | 
22 | COCC[n+]1c2c(n(Cc3ccccc3)c1C)C(=O)c1ccccc1C2=O | 7.14 | 5.94 | 5.00 | 
